Measurements: ChEMBL document CHEMBL2016448, “Discovery of new piperidine amide triazolobenzodiazepinones as intestinal-selective CCK1 receptor agonists” (Bioorg Med Chem Lett, 2012)

Experiments:
[1] = target: T1, Cholecystokinin receptor type A (Homo sapiens, UniProt P32238); assay: Agonist activity at human CCK1 receptor assessed as increase in CCK8-induced calcium release incubated in dark for 30 mins followed by light incubation for 30 mins measured by FLIPR assay; format: functional
T1 sequence (P32238 whole entry): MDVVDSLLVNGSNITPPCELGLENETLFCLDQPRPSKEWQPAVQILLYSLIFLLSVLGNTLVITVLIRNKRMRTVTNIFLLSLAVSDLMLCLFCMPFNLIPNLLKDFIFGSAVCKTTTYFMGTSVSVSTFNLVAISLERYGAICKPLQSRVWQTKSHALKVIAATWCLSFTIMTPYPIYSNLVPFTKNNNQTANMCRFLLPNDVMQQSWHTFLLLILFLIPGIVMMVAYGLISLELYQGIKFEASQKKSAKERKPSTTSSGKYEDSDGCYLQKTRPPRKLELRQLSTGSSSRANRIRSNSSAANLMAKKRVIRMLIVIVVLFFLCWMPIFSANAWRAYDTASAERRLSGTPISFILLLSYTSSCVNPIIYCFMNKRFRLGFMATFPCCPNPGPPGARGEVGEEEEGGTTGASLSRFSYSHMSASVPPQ
How it was run: (§1)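 FLIPR functional assay in CHO cells expressing human CCK1R. Agonism expressed as % of the CCK-8 peptide response. Initial screen at 30 µM, with >30% counted as active. Actives then run as full dose–response. EC50 is the geometric mean of at least 2 independent experiments.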

[2] = target: T2, Cholecystokinin receptor type A (Homo sapiens) (UniProt P32238); assay: Agonist activity at human CCK1 receptor assessed as increase in CCK8-induced calcium release incubated in dark for 30 mins followed by light incubation for 30 mins measured by FLIPR assay relative to CCK8; format: functional; how it was run: as §1
T2 sequence (whole entry): T1 sequence (P32238 whole entry)

[3] = target: T1, Cholecystokinin receptor type A; assay: Displacement of [125I]-CCK-8 from human CCK1 receptor expressed in CHO cells after 90 mins by liquid scintillation counting
[4] = Intrinsic clearance in human microsomes; format: ADME, Microsome
How it was run: (§2)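 Intrinsic clearance measured in human liver microsomes. The free value is corrected for microsomal binding.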

[5] = Lipophilicity, log D of the compound at pH 7.4; format: physicochemical; conditions: buffer, read-out: logD
[6] = system: Rattus norvegicus; assay: Toxicity in Sprague-Dawley rat assessed as gastrointestinal side-effects at 2 to 6 mg/kg, po; format: organism-based; design: dose 2-6 mg/kg, route oral; conditions: in vivo
How it was run: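 Diet-induced obese rats dosed orally at 2 and 6 mg/kg for 5 days and monitored for gastrointestinal side-effects.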

[7] = Bioavailability in Sprague-Dawley rat portal system; format: ADME, organism-based
[8] = fCmax in Sprague-Dawley rat portal system; format: ADME
[9] = Cmax in Sprague-Dawley rat plasma at 6 mg/kg, po; format: ADME, organism-based; design: dose 6 mg/kg, route oral
How it was run: (§3)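 Male Sprague–Dawley rats dosed iv or po. Oral doses given in SDD formulation. Plasma PK parameters reported as mean of n = 3 rats.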

[10] = Drug level in C57Bl/6J mouse bile at 0.6 mg/kg; format: ADME, organism-based; design: dose 0.6 mg/kg; conditions: in vivo
[11] = system: Blood; assay: Drug level in C57Bl/6J mouse blood at 0.6 mg/kg; format: ADME, organism-based; design: dose 0.6 mg/kg; conditions: in vivo
[12] = Free intrinsic clearance in human microsomes; format: ADME, Microsome; how it was run: as §2
[13] = system: Mus musculus; assay: Antiobesity in C57Bl/6J mouse assessed as reduction in gall bladder weight at 0.6 mg/kg, po measured after 1 hr relative to control; format: functional; design: scale not given: the % may be the effect or the level left
[14] = system: Mus musculus; assay: Antiobesity in C57Bl/6J mouse assessed as reduction in gall bladder weight at 0.2 mg/kg, po measured after 24 hr relative to control; format: functional; design: scale not given: the % may be the effect or the level left
[15] = Drug excretion in Sprague-Dawley rat bile at 1 mg/kg, iv measured after 24 hrs; format: ADME, organism-based; design: dose 1 mg/kg, route intravenous; conditions: read-out: Ae
How it was run: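 Bile-cannulated rats dosed iv at 1 mg/kg. Bile collected over 24 h and % of dose excreted into bile determined.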

[16] = system: Mus musculus; assay: Antiobesity in C57Bl/6J mouse assessed as decrease in food intake at 0.2 mg/kg, po measured after 2 hr relative to control; format: functional; design: scale not given: the % may be the effect or the level left
How it was run: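 Mice fasted overnight, then refed. Compound given orally in SDD formulation at increasing doses. Food intake measured at 2 h against vehicle-treated mice. Minimally efficacious dose defined as significant inhibition (p <0.05).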

[17] = system: Plasma; assay: Plasma clearance in Sprague-Dawley rat at 0.3 mg/kg, iv; format: ADME, organism-based; design: dose 0.3 mg/kg, route intravenous; conditions: in vivo; how it was run: as §3
[18] = Oral bioavailability in Sprague-Dawley rat at 6 mg/kg; format: ADME, organism-based; conditions: in vivo; how it was run: as §3
[19] = system: Rattus norvegicus; assay: fCmax in Sprague-Dawley rat at 6 mg/kg, po; format: ADME, organism-based; design: dose 6 mg/kg, route oral; conditions: in vivo; how it was run: as §3
[20] = Tmax in Sprague-Dawley rat at 6 mg/kg, po; format: ADME, organism-based; design: dose 6 mg/kg, route oral; conditions: in vivo; how it was run: as §3
[21] = Volume of distribution at steady state in Sprague-Dawley rat at 0.3 mg/kg, iv; format: ADME, organism-based; design: dose 0.3 mg/kg, route intravenous; conditions: in vivo, read-out: Vdss; how it was run: as §3
[22] = AUC (0 to last) in Sprague-Dawley rat at 0.3 mg/kg, iv; format: ADME, organism-based; design: time 0 - last, dose 0.3 mg/kg, route intravenous; conditions: plasma; how it was run: as §3
[23] = AUC (0 to last) in Sprague-Dawley rat at 6 mg/kg, po; format: ADME, organism-based; design: dose 6 mg/kg, route oral, time 0 - last; conditions: plasma; how it was run: as §3
[24] = Half life in Sprague-Dawley rat at 0.3 mg/kg, iv; format: ADME, organism-based; design: dose 0.3 mg/kg, route intravenous; conditions: in vivo; how it was run: as §3
[25] = system: Rattus norvegicus; assay: Antiobesity in diet-induced obese Sprague-Dawley rat assessed as decrease in body weight gain at 2 mg/kg, po measured after 5 days; format: functional; design: scale not given: the % may be the effect or the level left
[26] = system: Rattus norvegicus; assay: Antiobesity in diet-induced obese Sprague-Dawley rat assessed as decrease in body weight gain at 6 mg/kg, po measured after 5 days; format: functional; design: scale not given: the % may be the effect or the level left
[27] = system: Rattus norvegicus; assay: Antiobesity in diet-induced obese Sprague-Dawley rat assessed as decrease in food intake at 2 mg/kg, po measured after 5 days relative to control; format: functional; design: scale not given: the % may be the effect or the level left
[28] = system: Rattus norvegicus; assay: Antiobesity in diet-induced obese Sprague-Dawley rat assessed as decrease in food intake at 6 mg/kg, po measured after 5 days relative to control; format: functional; design: scale not given: the % may be the effect or the level left

Compound: O=C1C(Cc2c[nH]c3ccccc23)c2nnc(-c3ccccc3)n2-c2ccccc2N1CC(=O)N1CCCCC1c1ccccc1 (mixture of isomers)
- EC50 [1]: 1670 nM
- Efficacy [2]: 87%
- IC50 [3]: 248 nM

Compound: O=C1C(Cc2c[nH]c3ccccc23)c2nnc(-c3ccccc3)n2-c2ccccc2N1CC(=O)N1CCCCC1Cc1ccncc1 (mixture of isomers)
- EC50 [1]: 421 nM
- Efficacy [2]: 89%
- clearance [4]: 111 µL/min/mg
- IC50 [3]: 340 nM

Compound: COCCC1CCCCN1C(=O)CN1C(=O)C(Cc2c[nH]c3ccccc23)c2nnc(-c3ccccc3)n2-c2ccccc21 (mixture of isomers)
- EC50 [1]: 52.5 nM
- Efficacy [2]: 97%
- clearance [4]: > 300 µL/min/mg
- IC50 [3]: 49.3 nM

Compound: Cc1cccc(CC2CCCCN2C(=O)CN2C(=O)[C@@H](Cc3n[nH]c4ccccc34)c3nnc(-c4ccccc4)n3-c3ccccc32)c1 (stereo not given in full)
- EC50 [1]: 669 nM
- Efficacy [2]: 75%
- logD [5]: 5.1
- IC50 [3]: 87.6 nM

Compound: Cc1cc(C)cc(C[C@H]2CCCCN2C(=O)CN2C(=O)[C@@H](Cc3n[nH]c4ccccc34)c3nnc(-c4ccccc4)n3-c3ccccc32)c1
- Activity [6]: Non-toxic
- bioavailability [7]: 0.56%
- fCmax [8]: 0.063 nM
- Cmax [9]: 0.46 ng/mL
- Drug uptake [10]: Not Active
- Drug uptake [11]: Not Active
- Efficacy [2]: 89%
- logD [5]: 5.6
- CL free [12]: 2300 µL/min/mg
- Activity [13]: 89%
- Activity [14]: 19%
- dose excreted at 24 h [15]: 0.044%
- Activity [16]: 34%
- clearance [17]: 176 mL/min/kg
- bioavailability [18]: 0.13%
- fCmax [19]: 0.014 nM
- Tmax [20]: 0.25 h
- Vd [21]: 17.6 L/kg
- AUC(0-t) [22]: 29 ng·h/mL
- AUC(0-t) [23]: 0.74 ng·h/mL
- half-life [24]: 2.04 h
- Activity [25]: 22%
- Activity [26]: 44%
- Activity [27]: 19%
- Activity [28]: 25%

Compound: O=C1C(Cc2c[nH]c3ccccc23)c2nnc(-c3ccccc3)n2-c2ccccc2N1CC(=O)N1CCCCC1Cc1ccccc1 (mixture of isomers)
- EC50 [1]: 84.2 nM
- Efficacy [2]: 78%
- clearance [4]: 146 µL/min/mg
- IC50 [3]: 44.7 nM

Compound: O=C1C(Cc2c[nH]c3ccccc23)c2nnc(-c3ccccc3)n2-c2ccccc2N1CC(=O)N1CCCCC1CC1CCCCC1 (mixture of isomers)
- EC50 [1]: 256 nM
- Efficacy [2]: 88%
- clearance [4]: 76 µL/min/mg
- IC50 [3]: 4.24 nM

Compound: O=C1C(Cc2c[nH]c3ccccc23)c2nnc(-c3ccccc3)n2-c2ccccc2N1CC(=O)N1CCCC1c1ccccc1 (mixture of isomers)
- EC50 [1]: 2120 nM
- Efficacy [2]: 83%
- IC50 [3]: 168 nM

Compound: O=C(CN1C(=O)C(Cc2c[nH]c3ccccc23)c2nnc(-c3ccccc3)n2-c2ccccc21)N1CCC(Cc2ccccc2)C1 (mixture of isomers)
- EC50 [1]: 1310 nM
- Efficacy [2]: 85%
- clearance [4]: 148 µL/min/mg
- IC50 [3]: 68.6 nM
